Values after ≈ are worked out from the molar mass of the structure shown.
How the values were obtained:
Nucleic Acid [1] = assay: Binding affinity to Escherichia coli 23S rRNA U2506 assessed as degree of protection against CMCT at 5 uM by Chemical footprinting analysis relative to control; type: nucleic-acid assay
Procedure, shortened: (§1)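 Ribosomes came from E. coli MRE600 grown in LB, lysed and purified on sucrose gradients. They were incubated with drug at 5 or 50 μM and then modified with CMCT. Read-out was primer extension with a Cy5-labeled primer, gel electrophoresis and laser scanning. Band intensity with drug is given relative to no-drug control, after subtracting background from unmodified samples (1.00 = no protection, 0 = full protection). Values are means of at least two experiments.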

Nucleic Acid [2] = assay: Binding affinity to Escherichia coli 23S rRNA U2585 assessed as degree of protection against CMCT at 50 uM by Chemical footprinting analysis relative to control; type: nucleic-acid assay; procedure, shortened: as §1
Nucleic Acid [3] = assay: Binding affinity to Escherichia coli 23S rRNA U2506 assessed as degree of protection against CMCT at 50 uM by Chemical footprinting analysis relative to control; type: nucleic-acid assay; procedure, shortened: as §1
Listeria innocua = assay: Antibacterial activity against Listeria innocua after 24 hrs by microtitre plate reader; type: functional
Procedure, shortened: (§2)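 Microtiter broth dilution. Media: E. coli AS19 in LB; B. subtilis 168 in 25% BHI/75% LB/0.05% Tween; L. innocua in 50% BHI/50% LB. Overnight cultures started from single colonies were diluted to OD450 0.01 and mixed 1:1 with 2-fold drug dilutions (0.125–32 μg/mL). Growth was read as OD450. MIC is the lowest concentration giving complete growth inhibition (E. coli read at 24 h).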

Escherichia coli = assay: Antibacterial activity against Escherichia coli AS19 after 24 hrs by microtitre plate reader; type: functional; conditions: AS19, 24 h; procedure, shortened: as §2
Bacillus subtilis = assay: Antibacterial activity against Bacillus subtilis 168 after 12 hrs by microtitre plate reader; type: functional; conditions: Bacillus subtilis, 168, 12 h; procedure, shortened: as §2
Nucleic Acid [4] = assay: Binding affinity to Escherichia coli 23S rRNA U2585 assessed as degree of protection against CMCT at 5 uM by Chemical footprinting analysis relative to control; type: nucleic-acid assay; procedure, shortened: as §1

| Ratio (Nucleic Acid [1]) | Ratio (Nucleic Acid [2]) | Ratio (Nucleic Acid [3]) | MIC (Listeria innocua) | MIC (Escherichia coli) | MIC (Bacillus subtilis) | Ratio (Nucleic Acid [4]) | SMILES |
| --- | --- | --- | --- | --- | --- | --- | --- |
| 0.18 | 0.21 | 0.06 | > 32 µg/mL | ≥ 32 µg/mL | > 32 µg/mL | 0.39 | C=C[C@]1(C)C[C@@H](OC(=O)Cn2cc(/C=C/Cn3cc(C)c(=O)[nH]c3=O)nn2)[C@]2(C)[C@H](C)CC[C@]3(CCC(=O)[C@H]32)[C@@H](C)[C@@H]1O |
| 0.28 | 0.8 | 0.08 | > 32 µg/mL | 1 µg/mL (≈ 2.64 µM) | 32 µg/mL (≈ 84.5 µM) | 0.89 | C=C[C@]1(C)C[C@@H](OC(=O)CO)[C@]2(C)[C@H](C)CC[C@]3(CCC(=O)[C@@H]32)[C@@H](C)[C@@H]1O [PLEUROMUTILIN] |
| 0.3 | 0.41 | 0.08 | > 32 µg/mL | > 32 µg/mL | > 32 µg/mL | 0.5 | C=C[C@]1(C)C[C@@H](OC(=O)Cn2cc(COCc3ccccc3)nn2)[C@]2(C)[C@H](C)CC[C@]3(CCC(=O)[C@H]32)[C@@H](C)[C@@H]1O |
| 0.48 | 0.42 | 0.18 | > 32 µg/mL | 16 µg/mL (≈ 37.2 µM) | > 32 µg/mL | 0.66 | C=C[C@]1(C)C[C@@H](OC(=O)Cn2ccnn2)[C@]2(C)[C@H](C)CC[C@]3(CCC(=O)[C@H]32)[C@@H](C)[C@@H]1O |
| 0.23 | 0.22 | 0.07 | > 32 µg/mL | > 32 µg/mL | > 32 µg/mL | 0.37 | C=C[C@]1(C)C[C@@H](OC(=O)Cn2cc(COCn3cc(C)c(=O)[nH]c3=O)nn2)[C@]2(C)[C@H](C)CC[C@]3(CCC(=O)[C@H]32)[C@@H](C)[C@@H]1O |
| 0.09 | 0.16 | 0.04 | > 32 µg/mL | 16 µg/mL (≈ 26.5 µM) | > 32 µg/mL | 0.19 | C=C[C@]1(C)C[C@@H](OC(=O)Cn2nncc2CCCn2cnc3c(N)ncnc32)[C@]2(C)[C@H](C)CC[C@]3(CCC(=O)[C@H]32)[C@@H](C)[C@@H]1O |
| 0.1 | 0.16 | 0.05 | > 32 µg/mL | 8 µg/mL (≈ 13.3 µM) | 16 µg/mL (≈ 26.5 µM) | 0.29 | C=C[C@]1(C)C[C@@H](OC(=O)Cn2cc(/C=C/Cn3cnc4c(N)ncnc43)nn2)[C@]2(C)[C@H](C)CC[C@]3(CCC(=O)[C@H]32)[C@@H](C)[C@@H]1O |
| 0.21 | 0.22 | 0.06 | > 32 µg/mL | > 32 µg/mL | > 32 µg/mL | 0.37 | C=C[C@]1(C)C[C@@H](OC(=O)Cn2cc(COCn3cnc4c(N)ncnc43)nn2)[C@]2(C)[C@H](C)CC[C@]3(CCC(=O)[C@H]32)[C@@H](C)[C@@H]1O |
| 0.06 | 0.07 | 0.06 | > 32 µg/mL | 1 µg/mL (≈ 1.57 µM) | 8 µg/mL (≈ 12.5 µM) | 0.1 | C=C[C@]1(C)C[C@@H](OC(=O)Cn2cc(-c3cccc(-n4cnc5c(N)ncnc54)c3)nn2)[C@]2(C)[C@H](C)CC[C@]3(CCC(=O)[C@H]32)[C@@H](C)[C@@H]1O |
| 0.28 | 0.24 | 0.08 | > 32 µg/mL | ≥ 32 µg/mL | > 32 µg/mL | 0.43 | C=C[C@]1(C)C[C@@H](OC(=O)Cn2cc(COCCn3cc(C)c(=O)[nH]c3=O)nn2)[C@]2(C)[C@H](C)CC[C@]3(CCC(=O)[C@H]32)[C@@H](C)[C@@H]1O |
| 0.31 | 0.26 | 0.09 | > 32 µg/mL | > 32 µg/mL | > 32 µg/mL | 0.46 | C=C[C@]1(C)C[C@@H](OC(=O)Cn2cc(C[C@@H]3[C@H](O)[C@@H](CO)O[C@H]3n3ccc(=O)[nH]c3=O)nn2)[C@]2(C)[C@H](C)CC[C@]3(CCC(=O)[C@H]32)[C@@H](C)[C@@H]1O |
| 0.05 | 0.16 | 0.04 | 1 µg/mL (≈ 1.77 µM) | < 0.125 µg/mL | 2 µg/mL (≈ 3.54 µM) | 0.15 | C=C[C@]1(C)C[C@@H](OC(=O)CSC(C)(C)CNC(=O)[C@H](N)C(C)C)[C@]2(C)[C@H](C)CC[C@]3(CCC(=O)[C@H]32)[C@@H](C)[C@@H]1O [VALNEMULIN] |
| 0.07 | 0.5 | 0.03 | > 32 µg/mL | 0.5 µg/mL (≈ 1.01 µM) | > 32 µg/mL | 0.54 | C=C[C@]1(C)C[C@@H](OC(=O)CSCCN(CC)CC)[C@]2(C)[C@H](C)CC[C@]3(CCC(=O)[C@H]32)[C@@H](C)[C@@H]1O [TIAMULIN] |
| 0.18 | 0.22 | 0.08 | > 32 µg/mL | > 32 µg/mL | > 32 µg/mL | 0.4 | C=C[C@]1(C)C[C@@H](OC(=O)Cn2cc(-c3ccc(-n4cnc5c(N)ncnc54)cc3)nn2)[C@]2(C)[C@H](C)CC[C@]3(CCC(=O)[C@H]32)[C@@H](C)[C@@H]1O |
| 0.13 | 0.17 | 0.05 | > 32 µg/mL | 8 µg/mL (≈ 13.2 µM) | > 32 µg/mL | 0.23 | C=C[C@]1(C)C[C@@H](OC(=O)Cn2cc(CCCn3cnc4c(N)ncnc43)nn2)[C@]2(C)[C@H](C)CC[C@]3(CCC(=O)[C@H]32)[C@@H](C)[C@@H]1O |
